# RGS4 inh – inhibitors of human RGS4; P49798; HEK293 M3R/RGS4 inducible, Fluo-4 calcium flux; hits give high values; triggered by carbachol at its EC20; B-score at 10 µM; 310,000 compounds, 0.45% hits; AID 463165;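 active means B-score, a plate-corrected calcium signal, over three deviations above library mean, with baseline fluorescence within five deviations of library mean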;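 further: RGS4 expression induced by doxycycline in cells with stable M3 receptor; B-score is computed from the integrated fluorescence ratio over baseline after carbachol; higher B-score means a larger calcium signal and so more RGS4 inhibition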
# Target sequence (P49798 whole entry, looked up): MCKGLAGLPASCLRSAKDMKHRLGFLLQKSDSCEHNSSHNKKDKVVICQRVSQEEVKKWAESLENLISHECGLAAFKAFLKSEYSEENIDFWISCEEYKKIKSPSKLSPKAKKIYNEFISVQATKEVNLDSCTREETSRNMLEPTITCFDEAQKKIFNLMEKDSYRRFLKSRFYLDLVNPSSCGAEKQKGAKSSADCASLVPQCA
# MrgX1 ag – agonists of human MrgX1 receptor; Q96LB2; MrgX1-HEK293 cells, Fluo-4 calcium fluorescence, agonist mode; hits give high values; B-score at 10 µM; 310,000 compounds, 0.44% hits; AID 588627;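 active means calcium response B-score plate-corrected fluorescence ratio at least 3 library SD, with starting fluorescence B-score inside 5 SD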
# Target sequence (Q96LB2 whole entry, looked up): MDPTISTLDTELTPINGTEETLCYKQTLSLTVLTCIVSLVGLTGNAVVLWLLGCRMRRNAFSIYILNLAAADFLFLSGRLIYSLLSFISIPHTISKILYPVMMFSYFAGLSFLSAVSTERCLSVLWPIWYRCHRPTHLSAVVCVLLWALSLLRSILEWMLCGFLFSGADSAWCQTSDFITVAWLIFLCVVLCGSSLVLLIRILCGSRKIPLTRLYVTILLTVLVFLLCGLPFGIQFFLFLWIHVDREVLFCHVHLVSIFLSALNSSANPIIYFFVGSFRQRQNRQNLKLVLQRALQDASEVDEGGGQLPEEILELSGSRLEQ
#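 Test system: HEK293 cells stably expressing human MrgX1 receptor; amount: 15,000 cells per well; doses: compound delivered in addition one of three; times: overnight plating before 1 h dye loading; detection: Fluo-4 NW calcium-flux fluorescence, kinetic read; read-out basis: B-scored fluorescence response ratio; controls: positive and negative controls per plate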
# RGS4 act – potentiators or activators of RGS4. HEK293 M3R/inducible RGS4, carbachol calcium flux Fluo4; hits give low values. B-score at 10 µM. 310,000 compounds, 0.92% hits;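 active means B-score of the integrated calcium signal more than 4 SD below the library mean, with starting fluorescence not abnormally high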;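 further: negative B-score means reduced calcium response which marks RGS4 activation or potentiation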
#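 Reagent: ECmax carbachol challenge; Test system: M3R-expressing HEK293 line, RGS4 induced by doxycycline; Schedule: overnight RGS4 induction, 30 min dye load 37 °C, 20 min compound RT; Detection: calcium dye Fluo4 fluorescence; Read-out: Agonist-evoked peak-minus-minimum fluorescence over baseline, integrated ratio, B score.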
# MrgX1 allo act – allosterically activates human MrgX1 receptor signaling; MrgX1-HEK293, Fluo-4 calcium flux, FDSS; hits give high values; B-score at 10 µM; 310,000 compounds, 0.63% hits; AID 588675;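 active means plate-corrected calcium response at least 3 library SD above typical, normal starting fluorescence, not activating the receptor alone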;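 further: compound read alongside a low EC10 to EC30 dose of BAM8-22 agonist; peak minus trough fluorescence over baseline measured at the second addition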
# MrgX1 antagonist – blocks BAM8-22 activation of human MrgX1 receptor. Q96LB2. MRGX1-HEK293 calcium flux, Fluo-4, BAM8-22 antagonism; hits give low values. B-score at 10 µM. 310,000 compounds, 1.3% hits. AID 588676;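 active means calcium-response B-score plate-corrected more than 3 library SD below zero, starting fluorescence within 5 deviations, no agonist response on first addition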;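 further: peak minus trough fluorescence over baseline after final BAM8-22 challenge near maximal dose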
# Numbers without * were called inactive; i = inactive; . = no result given. Most compounds without a hit are left out; they make up all but 3.5% or so of the library.
SMILES,RGS4 inh,MrgX1 ag,RGS4 act,MrgX1 allo act,MrgX1 antagonist
O=C(c1ccco1)N1CCN(C(c2cccs2)c2nnnn2C2CCCCC2)CC1 (stereo unspecified),i,i,-7.6*,i,i
Cn1cccc1C(=O)OCC(=O)N1CC(=O)Nc2ccccc21,i,i,i,i,i
Cn1c(Cc2ccccc2)nnc1SCc1ccc(C(=O)O)cc1,i,i,i,i,i
CCc1occc(=O)c1Oc1cc(NN2CCCCC2)c([N+](=O)[O-])cc1[N+](=O)[O-],i,i,-8.2*,i,i
CCc1ccc(/C=N\NC(=O)c2ccc(Br)o2)s1,i,i,i,i,-4.9*
O=C(c1nn(Cc2ccccc2)c(=O)c2ccccc12)N1CCc2ccccc2C1,i,i,-8.5*,i,i
COc1ccc(CC(=O)NC(C)c2nnc(SCC(=O)c3ccc(Br)cc3)n2C)cc1 (stereo unspecified),i,i,i,i,-7.4*
O=C(NCC1CCCO1)C1CC(=O)N(c2cccc(Cl)c2)C1 (stereo unspecified),i,i,i,i,i
COc1ccc(NS(=O)(=O)c2cccc(C(=O)NCC3(N(C)C)CCCCC3)c2)cc1,i,i,i,i,i
CC[N+](CC)(CC)C/C(N)=N/O,i,i,i,i,-6.1*
Cc1ccc(-c2csc3ncnc(Sc4nnc(CN5CCCCCC5=O)o4)c23)cc1,i,i,i,i,i
C/C(=N\Nc1ccc([N+](=O)[O-])cc1)c1ccc(O)cc1,i,i,i,i,-5.6*
CNC[C@@H](CC1CCCCC1)NC[C@H](CC(C)C)NCCc1cccc(C(F)(F)F)c1,i,i,-7.3*,i,i
O=C(/C(=C/c1cccnc1)n1ccnc1)c1ccc(Cl)cc1Cl,i,33*,i,i,i
O=C1NC2(CCCc3ccccc32)C(=O)N1CCOc1ccc(Br)cc1 (stereo unspecified),i,i,i,i,i
O=[N+]([O-])c1ccc(Oc2cccc(Br)c2)c2ccncc12,i,i,i,7.9*,i
CC(C)N1C(=O)CCC1C(=O)N1CCC(Cc2ccccc2)CC1 (stereo unspecified),i,i,i,i,-5.9*
O=C1Nc2ccc(Br)cc2/C1=C/c1ccc(C(=O)O)cc1,8*,i,i,i,i
COc1ccc(C2(O)CC3CCC(C2)N3c2cc(C)nc(-c3ccccc3)n2)cc1 (stereo unspecified),i,i,i,i,i
CSc1cccc(NC(=O)c2ccc(CN3CCc4ccccc4C3)cc2)c1,i,i,i,i,-8.2*
CCn1ccnc1CN1CCc2c([nH]c3ccccc23)C1C1CCCCC1 (stereo unspecified),i,i,-7.6*,i,i
COc1cc(/C=C2/N=C(c3ccccc3)OC2=O)c(F)cc1OCc1ccccc1,i,i,i,i,-4.9*
COc1ccc(N=C2S/C(=C\c3ccc(OCC(=O)O)cc3)C(=O)N2CCc2c[nH]c3ccccc23)cc1,i,.,i,.,.
Cc1ccc(C(=O)Nc2c(C)cc(-c3ccccc3)oc2=O)cc1,i,i,i,i,i
CCOc1ccc(/C=N/NC(=O)c2cc3ccccc3cc2OC)cc1,i,i,i,i,i
SMILES,RGS4 inh,MrgX1 ag,RGS4 act,MrgX1 allo act,MrgX1 antagonist
Cc1cccc2cc(/C=C/C(=O)c3ccco3)c(Cl)nc12,i,i,i,i,i
Cc1cc(C)cc(-n2c(C)cc(/C=N/NC(=O)CSc3ncccn3)c2C)c1,i,i,-8.3*,i,i
COc1cc(C(=O)N/N=C/c2ccc(OC(=O)c3ccccc3Cl)c(OC)c2)ccc1O,i,i,-9.9*,i,-4.6*
CC(OC(=O)/C(C#N)=C/c1ccc(N(C)C)cc1)C(=O)N(C)c1ccccc1 (stereo unspecified),i,i,-7.2*,i,i
CCOC(=O)c1ccccc1NS(=O)(=O)c1cnn(CC)c1C,i,i,i,i,i
CCOC(=O)/C(C#N)=C/c1c(N2CCN(c3ccccc3)CC2)nc2c(C)cccn2c1=O,i,i,-7.8*,i,i
Cc1c(C(=O)Oc2cc(N)n(S(C)(=O)=O)n2)cccc1[N+](=O)[O-],i,i,i,6.7*,i
COc1ccccc1NC(=O)C(Sc1ccccc1)c1ccccc1 (stereo unspecified),i,i,i,i,i
COc1ccc(/C=N/Nc2snc(SC)c2C#N)cc1OC,i,i,i,i,i
CCc1ccc(-n2cc(-c3ccc(F)cc3)[n+]3c2SCCC3)cc1,i,i,-7.3*,i,i
CCOc1cc(/C=C(\C#N)C(=O)Nc2cccc(C(=O)O)c2)ccc1OCc1ccccc1Cl,i,i,-8.6*,i,i
CC1CCCCN1C(=O)CSc1nc(C2CC2)nc2c1cnn2-c1ccccc1 (stereo unspecified),i,i,-7*,i,i
O=[N+]([O-])c1ccc(-[n+]2nc(-c3ccccc3)nn2-c2ccccc2)cc1,i,i,i,i,i
Nc1cc(=O)[nH]c(SCC(=O)c2ccc(F)cc2)n1,i,i,i,i,i
OC(CCN1CCCC1)(c1ccccc1)C1CCCCC1 (stereo unspecified),i,i,i,i,i
N/C(CC(=O)NC1CCCCC1)=N\OCC(=O)Nc1ccc(Cl)c(Cl)c1,i,i,i,i,i
CCN1C=C(Cc2cccs2)C2=C(C1)C(c1cccs1)C(C#N)=C(N)O2 (stereo unspecified),i,i,i,i,i
CCN(CC)CCOc1ncnc2c1oc1ccccc12,i,i,i,i,i
O=C(Nc1ccc(OC(F)(F)F)cc1)Nc1cccc([N+](=O)[O-])c1,i,i,i,i,-6.6*
CCOC(=O)CCNC(=O)c1ccc2nc(C3CCCCC3)oc2c1,i,i,i,i,i
CCCc1nn(C)c(C(=O)Nc2cccc(Cl)c2)c1Cl,i,i,i,i,i
O=C(O)Cc1sc(N/N=C\c2ccccc2)nc1-c1ccccc1,i,i,i,i,-6.2*
Cc1nc2ccccc2c2oc(C(=O)N3CCN(c4ccc([N+](=O)[O-])cc4)CC3)cc12,i,i,i,6.6*,i
